A short description of data set [1]: Tmax in Sprague-Dawley rat at 10 mg/kg, po administered as single dose by LC-MS/MS method. It counts as ADME, organism-based. The settings on record: in vivo. The method in brief: (§1)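 Single oral (10 mg/kg) or intravenous (1 mg/kg) dose in rats, n = 3. Jugular vein blood taken at 2, 15 and 30 min and 1, 2, 4 and 6 h. Plasma concentrations measured by LC-MS/MS.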

Data set [2] in a line: Plasma concentration in Sprague-Dawley rat model of distension-induced rhythmic bladder contraction at 1 mg/kg, iv measured after 15 mins. Format: ADME, organism-based.
A short description of data set [3]: Plasma concentration in Sprague-Dawley rat model of distension-induced rhythmic bladder contraction at 10 mg/kg, po measured after 3.5 hrs. It counts as ADME, organism-based.
Data set [4] can be described thus: Cmax in Sprague-Dawley rat at 10 mg/kg, po administered as single dose by LC-MS/MS method. It counts as ADME, organism-based. Details: dose 10 mg/kg, route oral. The settings on record: in vivo. The method in brief:
as §1

A short description of data set [5]: Bioavailability in Sprague-Dawley rat at 10 mg/kg, po administered as single dose by LC-MS/MS method. It counts as ADME, organism-based. The settings on record: in vivo. In short, it runs like this: as §1
Data set [6] is described as follows: Volume of distribution at steady state in Sprague-Dawley rat at 1 mg/kg, iv administered as single dose by LC-MS/MS method. The following applies: in vivo, read-out: Vdss. Format: ADME, organism-based. The method in brief:
as §1

Data set [7] in a line: Drug metabolism in rat plasma assessed as hydrolyzation of methyl ester to carboxylic acid. It counts as ADME, cell-free.

One may read the Tmax as the time from dosing to the highest level. The Cmax is the maximum level reached in the sampled fluid or tissue. As usually defined, the bioavailability is the share of a dose that reaches the circulation, judged against a reference dose that is usually intravenous.

For the compound `C[C@H](c1cc(F)cc(F)c1)N(C(=O)c1ccccc1)[C@@H](C(N)=O)c1ccccc1`, the Tmax in data set [1] was 50 min. In data set [2], this compound returned a concentration at […] of 1120 nM. In data set [3], this compound came in with a concentration at 3.5 h of over 1000 nM. In data set [4], the peak level (Cmax) was 3230 nM. The bioavailability in data set [5] is 59%. Further, in data set [6], the Vd amounted to 1.2 L/kg.

Take `COC(=O)[C@@H](c1ccccc1)N(Cc1cccc(OC)c1)C(=O)c1ccccc1`: the Drug metabolism result in data set [7] is reported as “Metabolite_Detected”.

The record behind these values is ChEMBL document CHEMBL3872272, “Synthesis and optimization of novel α-phenylglycinamides as selective TRPM8 antagonists” (Bioorg Med Chem, 2017).
